Source: ChEMBL document CHEMBL4513216, “Probing the Open Global Health Chemical Diversity Library for Multistage-Active Starting Points for Next-Generation Antimalarials” (ACS Infect Dis, 2020)

Assay: Toxicity liver stage against HepG2, at 10uM
Assay type: cell-based
Parameters: test concentration 10 uM, cell line HepG2-A16-CD81EGFP
Details: human, HepG2-A16-CD81EGFP cells; read-out: INHIBITION
Outline: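 Uninfected HepG2-A16-CD81EGFP cells, 3 × 10^3 per well, 1536-well, plated on prespotted compound at 10 μM final, parasite-free screening media added to match infected plates; puromycin 10 μM positive, DMSO 0.5% negative; run in parallel with 48 h PbLuc assay at 37 °C, 5% CO2; viability by CellTiter-Glo luminescence, normalized to controls.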

Compound | cytotoxicity at 10 µM [%]
O=C1CSC(c2ccc3c(c2)OCO3)c2cnn(C3CCCCC3)c2N1 (centres undefined) | -6.06
COC(=O)c1cccc(C(=O)NCc2ccc(C)o2)n1 | 11.5
Cc1cc(=O)n2nc(CNc3cc(Cl)ccc3C)nc2[nH]1 | -5.64
COc1ccc(NC(=O)c2cnc(N3CCN(C)CC3)nc2C)cc1 | -3.45
CN1CCC(N(C)C(=O)c2cnn(-c3cc(F)ccc3F)c2N)CC1 | -8.47
CN(C)CCCNC(=O)c1nc(Cc2c(Cl)cccc2Cl)no1 | -0.31
CN(C)S(=O)(=O)N1CCC(c2nnc(C(F)(F)F)o2)CC1 | 3.79
CS(=O)(=O)N1C[C@@H](C(=O)Nc2cnccn2)C[C@H]2OCC[C@H]21 | 17.3
CCN(CC)c1ccc2ccc(C(=O)O)cn12 | 1.42
Cc1nnn2c1COC(CNCc1ccncc1)C2 (centres undefined) | 7.48
CCNC(=O)Cc1n[nH]c(-c2cncc(Br)c2)n1 | 1.2
CCC1=NC(SCC(=O)c2ccc(C)cc2)c2cc(CC)sc2N1 (centres undefined) | 9.76
CCCN(CCC)C(=O)Cn1c(SC)nc2ccsc2c1=O | 3.88
Cc1nccn1CCC1CCN(C(C)C)CC1 | -20.7
Cn1c(CN2CCOC(CCc3ccncn3)C2)nc2ccccc21 (centres undefined) | -4.42
c1cc(-c2nnc(C3CCCN(CC4CCCCC4)C3)o2)ccn1 (centres undefined) | -12.1
Cc1nn(C)cc1CN1CCc2c(nc(-c3ccccn3)[nH]c2=O)C1 | -32.1
Cn1nccc1C(=O)N1CCOC(Cc2cccnc2)C1 (centres undefined) | -7.95
CC(=O)N1CCCC1c1nccnc1Nc1cccc(C)n1 (centres undefined) | 1.31
O=C(COc1cc(Cl)cc(Cl)c1)NCc1nncn1C1CC1 | -11.5
CCCc1nc(CN(CCO)Cc2cc(Br)ccc2F)no1 | -5.1
Cc1cc(C)n2cc(CN3CCC(N4CCN(C)C4=O)CC3)nc2n1 | 3.66

Compound | cytotoxicity at 10 µM [%]
Cc1cc(C)n(CC2CCCN2Cc2cccc(C#N)c2)n1 (centres undefined) | 11.2
Cc1nn(C)c(C)c1C(=O)N1CCN(C(=O)CC2CCCCC2)CC1 | -2.55
Cc1cc(C)n(CCCNC(=O)NCc2c(C)cc(C)[nH]c2=O)n1 | -1.12
CC(NC(=O)NCCn1ccnc1)c1nncn1C (centres undefined) | -8.92
Cc1cc(CNCC2CCCN(C(=O)OC(C)(C)C)C2)no1 (centres undefined) | 6.22
COCC(=O)N1CCN(Cc2csc(-c3ncccn3)n2)CC1 | -11.3
CCCc1nc(CN2CCCC2Cn2cccn2)cs1 (centres undefined) | -4.45
CSC(C)C(=O)NCCC(=O)N1CCN(c2ccccn2)CC1 (centres undefined) | 3.05
Cc1ccc(NC(=O)CNc2ccccc2C(N)=O)c(C)c1 | 1.15
O=C(c1ccc(=O)[nH]n1)N1CCc2ccccc21 | 37.9
COc1c(C(=O)N2CCOC(c3cccs3)C2)c(C)nn1C (centres undefined) | -0.43
Cc1cccc(C(=O)Nc2cccc3c2C(=O)NC3)n1 | 1.14
Cc1cccc(C2CCCCN2C(=O)CCCS(C)(=O)=O)c1C (centres undefined) | 4.96
Cc1ccc(C(=O)N2CCN(c3ccnc4ccsc34)CC2)o1 | 38.7
NC(=O)NC(=O)CNC1(c2ccc(Cl)cc2)CCCC1 | 15.7
O=C(CCN1C(=O)CCC1=O)Nc1ccc(OCC(F)(F)F)nc1 | -13.4
N#CCc1ccc(OCC(=O)NS(=O)(=O)c2ccc(Cl)s2)cc1 | 6.41
Cc1nnc(CN2CCCC2c2ccc(C(C)(C)C)cc2)o1 (centres undefined) | -8.48
COc1ccc(COCC(O)CN(C)c2ccc(C)cc2C)cc1 (centres undefined) | 1.6
CCC(C)(NCc1ncc(C(C)C)o1)c1nccs1 (centres undefined) | 18.9
CC(=O)N1CCC(NC(=O)NCCCc2cn[nH]c2C)CC1 | -4.2
COC(C)(C)CC(C)NC(=O)NC1CCN(Cc2ccccn2)CC1 (centres undefined) | 4.83

Compound | cytotoxicity at 10 µM [%]
Cc1cnn(CC2CCCN2C(=O)Cc2cn3ccsc3n2)c1 (centres undefined) | -10.1
CN(Cc1cccc(OC(F)(F)F)c1)C(=O)c1ccncc1F | 3.76
CCS(=O)(=O)NCCCNC(=O)N(C)C(C)c1ccccn1 (centres undefined) | 7.31
COCc1ccccc1NC(=O)[C@@H]1CCCN1C(=O)c1ccco1 | -6.34
Cc1nc(CN2CCC3(C2)CN(C(=O)c2conc2C)C3)cs1 | -105
O=C1[C@H]2CN(Cc3ccoc3)C[C@@H]2CCN1Cc1cccnc1 | -71.5
CCOCc1ncn2c1CN(C(=O)c1ccoc1)CC2 | -72.6
O=C(c1cccs1)N1CCCn2cnc(COCC3CC3)c2C1 | -81.3
Cn1cc(C2COC3(CCN(C(=O)Cn4cccn4)CC3)C2)cn1 (centres undefined) | 2.7
O=C(c1ccoc1)N1CCCn2cnc(COCC3CC3)c2C1 | 2.47
Cc1cncc(C(=O)N2Cc3ccccc3C3(CCN(C)CC3)C2)c1 | 4.37
Cc1ccc(C(=O)N2C[C@H]3CCC[C@@]3(COCc3cccnc3)C2)s1 | 3.24
c1ccc(-c2nc3c(c(NCc4nnc5n4CCC5)n2)CCNC3)cc1 | -3.71
CCN(CC)C(=O)Cn1cc(C(=O)NCCc2nc(C)c(C)s2)nn1 | 2.22
OCC1CCCCN1CCn1ccnc1-c1nc2ccccc2[nH]1 (centres undefined) | 8.89
CN(Cc1ccc(-n2cccn2)cc1)Cc1ncc[nH]1 | 1.79
Cc1cnc(N2CCCC(c3ccccc3)C2)nc1-c1ncnn1C (centres undefined) | -1.79
Cc1noc(C)c1CN(C)Cc1cnc(N2CCOCC2)nc1 | -2.28
c1cc2c(cc1-c1noc3c1CN(C1CCC1)CC3)OCO2 | -18.4
CC(C)(C)CCN1CCCC(Cn2cc(CCO)nn2)C1 (centres undefined) | -13.9
CCc1cc(C(C)Nc2nc(-c3cccnc3)nc3c2CNC3)on1 (centres undefined) | 16.9
Cc1c[nH]c(CN2CCCCC2CCN(C)C)c(C)c1=O (centres undefined) | -2.97

Compound | cytotoxicity at 10 µM [%]
Cc1nc[nH]c1CN1CCC(CNC(=O)c2cccc3cnccc23)C1 (centres undefined) | -10.1
CC[C@@H](c1ccccc1)n1c(CCN)n[nH]c1=O | 5.33
O=C(O)[C@@]12CN(c3cnccn3)C[C@@H]1CN(C1CCCC1)C2 | -10.3
CN(Cc1cccnc1)c1nccc(N2CCN[C@H]3CS(=O)(=O)C[C@H]32)n1 | 5.82
Cc1ccc(NC(=O)[C@H]2C[C@H](C(=O)O)CN(CC3CC3)C2)cn1 | 0.999
CCNC(=O)[C@@H]1C[C@H](NC(=O)Cn2ccnc2)CN1Cc1ccsc1 | 5.89
CN(CCO)Cc1nnc(C2CCN(C(=O)C3CCOCC3)CC2)n1C | 2.01
CN(Cc1ccncn1)C(=O)CCC(=O)NC1CCCC1 | -1.01
Cc1ccc(-c2cccc(N3CCC(NC4CCOCC4)CC3)c2)cc1 | -12.3
O=C1[C@@H]2CN(c3ncccc3Cl)C[C@]2(C(=O)O)CN1CC1CC1 | 1.04
O=C1NCCCc2[nH]c(-c3nc(C4CC4)no3)nc21 | -5.74
CSC(C)C(=O)N1CCC(Oc2cc(C)ccc2F)(C(=O)O)CC1 (centres undefined) | 2.88
OC1(CNCCc2csc(-c3ncccn3)n2)CCNC1 (centres undefined) | -8.44
CC(C)c1nccc(-c2nccn2CCS(C)(=O)=O)n1 | 4.68
Cc1ccc(F)cc1-n1c(CCCN2CCOCC2)n[nH]c1=O | 7.32
COc1ncc(-c2c(C#N)c(N)nc3c2CCc2[nH]ccc2-3)cn1 | 6.47
O=C(NC1CC1)c1cn(C2CCN(c3cc(C4CC4)ncn3)CC2)nn1 | 27.8
Cc1ccc(CC(=O)N2CCCC(c3cc(C(N)=O)[nH]n3)C2)cn1 (centres undefined) | -14.2
CN(C)c1ccc(C(=O)NCCCNc2ccc(C(F)(F)F)cn2)cc1 | -7.66
CC(C)(C)c1noc(CN2CCCCC2Cn2cncn2)n1 (centres undefined) | -2.4
O=C(CN1CCc2c(ncn2C2CC2)C1)NC1CCN(C2CC2)CC1 | -8.44
CC(C(=O)NCc1cccc(N2CCCC2=O)c1)S(C)(=O)=O (centres undefined) | 2.66

Compound | cytotoxicity at 10 µM [%]
Cc1ccccc1CN1CCN(Cc2nccn2C)CC1 | -10.1
CC(NC(=O)CCOc1ccccc1Cl)c1nnc2n1CCC2 (centres undefined) | -6.46
CC(NC(=O)CCn1cncn1)c1nnc2n1CCCCC2 (centres undefined) | -9.26
Cc1ncsc1CN1C[C@@H]2COC[C@]2(C(=O)NCC2CC2)C1 | 5.38
Cc1ccc(C(=O)N2CCC3(CC2)CC(c2cnn(C)c2)CO3)cn1 (centres undefined) | -69.5
Cc1ccc(N2CC3(COCCN(Cc4cccnc4)C3)OCC2=O)s1 (centres undefined) | 2.39
Cc1cccc(CN2C[C@@H]3OCCN(CC(=O)N(C)C)[C@@H]3C2)c1 | -110
Cc1ccoc1C(=O)N1Cc2c(Cn3ccnc3)nn(C)c2C1 | -68.5
CCS(=O)(=O)NC[C@]12COC[C@H]1CN(Cc1cccc(OC)c1)C2 | -6.23
COCCN1CCO[C@@H]2CN(Cc3cc(OC)cc(OC)c3)C[C@@H]2C1 | 38.8
CC1=N[C@@]2(CC[C@@H]3CN(CC(C)C)C[C@@H]32)C(=O)N1CC(C)C | -79.6
c1cncc(COC[C@H]2CC[C@H]3[C@H](CCN3Cc3nccs3)O2)c1 | -69.6
c1ccc(OCc2nnc3n2CCN(CC2CC2)C3)nc1 | -0.945
Cc1nnn2c1COC(CNCc1ccccn1)C2 (centres undefined) | 0.903
CS(=O)(=O)N1CCC2(CC1)CN(CC1CCOC1)c1ccccc12 (centres undefined) | -108
CCC(=O)N1Cc2nccn2CC(CN(C)Cc2cccnc2)C1 (centres undefined) | 3.55
CS(=O)(=O)N1CC[C@H]2OCC[C@@]2(C(=O)NCc2ccccn2)C1 | -84.7
O=C(C1CCCC1)N1CCC2(CC1)COCCN2CC1CC1 | 5.01
COc1ccc(F)c(-c2ncccc2C(=O)N2C[C@@H]3CC[C@H]2C3)c1 | -6.12
COCCN1C(=O)[C@@H]2CC[C@H]1CN(S(=O)(=O)c1ccc(C#N)cc1)C2 | -2.59
CC(C)=CCN1C[C@@H]2CC[C@H]1CN(C(=O)c1ccc(S(N)(=O)=O)cc1)C2 | -5.96
